# High-throughput results from PubChem BioAssay.
# Most compounds without a hit are left out; they make up all but 1.1% or so of the library.
# CAL PDZ FP-1: human CAL PDZ-peptide interaction inhibition. AID 504414. inhibition, % at 20 µM. 330,000 tested, 0.02% active. purified CAL PDZ, TMR-peptide fluorescence polarization, 1 h. Q9HD26;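 active = highest replicate inhibition of at least 40%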;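 note: plate controls were DMSO neutral control wells for no effect and unlabeled competitor peptide control wells for full effect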
#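 Material: tagged CAL PDZ protein CerCALP, purified; buffer or medium: sodium phosphate/NaCl buffer pH 7.4 with TCEP, IgG, Thesit; also added: fluorescent TMR peptide probe; schedule: 1 h incubation at room temperature before polarization reading; technique: fluorescence polarization from S- and P-plane intensities, G-factor corrected; control set: unlabelled peptide and DMSO controls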
# Keap1 Nrf2 FP: Keap1-Nrf2 (human) interaction inhibition | Keap1 Kelch-Nrf2 peptide fluorescence polarization, 1536-well | inhibition, % at 9.4 µM | 340,000 tested, 0.15% active | Q14145 | AID 504523; in the data active = inhibition above about 12%;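 note: human Keap1 Kelch domain with fluorescein labeled Nrf2 9mer peptide probe; 0% = neutral control wells and 100% = peptide positive control; higher means more block of Keap1 binding to Nrf2 peptide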
# Target sequence (Q14145 whole entry, looked up, the tested form may be a part): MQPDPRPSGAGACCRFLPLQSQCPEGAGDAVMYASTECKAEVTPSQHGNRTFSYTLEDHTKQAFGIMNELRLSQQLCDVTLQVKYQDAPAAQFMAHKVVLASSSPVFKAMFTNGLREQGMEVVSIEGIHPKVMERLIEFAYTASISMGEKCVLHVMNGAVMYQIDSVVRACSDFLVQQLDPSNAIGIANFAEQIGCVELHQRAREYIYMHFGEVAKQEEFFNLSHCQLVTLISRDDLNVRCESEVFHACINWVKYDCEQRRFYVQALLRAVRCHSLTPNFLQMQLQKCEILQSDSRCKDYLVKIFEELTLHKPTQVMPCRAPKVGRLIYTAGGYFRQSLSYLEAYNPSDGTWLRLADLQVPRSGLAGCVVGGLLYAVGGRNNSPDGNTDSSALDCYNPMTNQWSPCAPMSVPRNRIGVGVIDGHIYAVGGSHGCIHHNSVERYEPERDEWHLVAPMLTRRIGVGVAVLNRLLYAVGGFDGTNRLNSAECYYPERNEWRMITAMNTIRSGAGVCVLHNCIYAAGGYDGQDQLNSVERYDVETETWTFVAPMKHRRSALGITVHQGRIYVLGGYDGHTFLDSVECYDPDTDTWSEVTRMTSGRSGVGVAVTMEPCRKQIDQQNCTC
# LANA DNA inh: KSHV C-LANA DNA binding inhibition. MBP-C-LANA/FAM-LBS DNA binding, fluorescence polarization. inhibition, % at 9 µM. 340,000 tested, 0.078% active. AID 504423;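 active = highest replicate inhibition at or above 60% at 9 µM, even if other replicates fall short; inactive = all replicates below 60% inhibition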;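 note: 0% = neutral control wells and 100% = 4 µM acridine orange control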
# CAL PDZ FP-2: inhibitors of human CAL PDZ peptide binding | Q9HD26 | AID 602252 | inhibition, % at 24.9 µM | purified CAL PDZ, TMR-peptide fluorescence polarization, 1 h | 300,000 tested, 0.92% active;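 active = mean inhibition of at least 30% with at least half of replicates also reaching 30%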;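 note: 0% = DMSO neutral control and 100% = excess unlabeled competitor peptide PRC23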
# miR122 inh: miR-122 inhibition in Huh7 cells; Huh7 miR-122 Renilla luciferase sensor, 48 h; neutral wells = 0, positive control = 100; activation (reporter increase), % at 12.5 µM; 340,000 tested, 0.3% active; AID 602342;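 active = mean replicate activation score at least 90 and every replicate individually at or above 90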;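 note: higher luciferase means less miR-122 activity so hits act as miR-122 inhibitors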
# * hit, by the source's call; . = no result shown; [ ] = dose if it differs, or a comment.
SMILES,CAL PDZ FP-1,Keap1 Nrf2 FP,LANA DNA inh,CAL PDZ FP-2,miR122 inh
COc1ccc(S(=O)(=O)N(C)C[C@H]2Oc3ccc(NC(=O)Nc4ccc(F)cc4)cc3C(=O)N([C@H](C)CO)C[C@H]2C)cc1,.,.,.,.,101*[16.7 µM]
CN1C(=O)c2cc(NC(=O)Cc3ccccc3)ccc2OC[C@H]2O[C@H](CC(=O)NCC3CC3)CC[C@@H]21,.,.,.,.,42[16.7 µM]
CCOc1cc(C)c(C(C)C)cc1S(=O)(=O)NCc1ccccn1,0,-2,1,.,104*
COc1ccc(C)cc1NS(=O)(=O)c1ccc2c(c1)CCN2C(C)=O,0,1,-2,1,92*
CC1CCN(C(=O)CCNC(=O)c2ccccc2Cl)CC1,0,-2,1,-2,3
C[C@H]1CN([C@@H](C)CO)C(=O)c2cc(-c3ccc(F)cc3)cnc2O[C@@H]1CN(C)C(=O)c1ccncc1,.,.,.,.,-1[16.7 µM]
CCCn1c(NC(=O)c2cccc(C)c2C)nc2ccccc21,-2,1,-2,-2,118*
CCn1nc(C)c(CN2CCC(Oc3ccc(C(=O)N4CCCC4)cc3)CC2)c1C,-1,0,0,51*,-9
O=C(O)c1ccc2c(c1)C1C=CCC1C(c1cc3c(cc1Br)OCO3)N2 (configuration not stated),-4,-3,5,.,.
COc1ccccc1CNC(=O)C[C@H]1C[C@@H]2c3cc(NC(=O)C4CCOCC4)ccc3O[C@@H]2[C@@H](CO)O1,.,.,.,.,-5[16.7 µM]
CCCCCn1nc(-c2ccccc2)c2nc3ccccc3nc21,0,1,94*,-5,-11
COC(=O)C1C(O)=C(C=NCc2ccccc2)C(=O)CC1(C)C (configuration not stated),0,-5,-3,1,-3
CN1C(=O)[C@H]2[C@@H](c3ccc(F)cc3)N3C(=O)c4ccccc4NC(=O)[C@@]3(C)[C@H]2C1=O,0,2,2,3,95*
COc1cc(/C=N/NC(=S)NCC2CCCO2)cc(OC)c1OC (configuration not stated),1,-2,0,36*,.
CN(C)S(=O)(=O)c1ccc(C(=O)NCc2nnc(SCC(=O)N3CCCCCC3)o2)cc1,-2,7,1,8,-4
Cc1ccc(OCCn2cncn2)c([N+](=O)[O-])c1,-1,-3,-1,.,-6
O=C(Nc1ccccc1C(=O)N1CCN(c2ccccc2)CC1)c1ccco1,0,3,1,47*,1
COc1ccc(NC(=O)N(C)C[C@@H]2OCCCC[C@H](C)Oc3ccc(NC(=O)Nc4c(C)noc4C)cc3C(=O)N([C@@H](C)CO)C[C@H]2C)cc1,.,.,.,.,-1[16.7 µM]
COc1ccc(OC)c(C(=O)CSc2nnnn2C)c1,-3,3,1,-1,-9
Cc1cc(C)nc(Nc2ccccc2Br)n1,-3,-1,0,14,-12
COc1ccc(NC(=O)Nc2ccc3c(c2)CC(=O)N([C@H](C)CO)C[C@@H](C)[C@H](CN(C)C(=O)Nc2ccc4c(c2)OCO4)O3)cc1,.,.,.,.,-7[16.7 µM]
CC(C)c1ccc(/C=C/C(=O)CCC(=O)O)cc1,0,-3,0,2,213*
CCCC#Cc1ccc2c(c1)O[C@@H](CN(C)C(=O)c1ccccn1)[C@@H](C)CN([C@H](C)CO)S2(=O)=O,.,.,.,.,3[16.7 µM]
COc1cc(/C=N/NC(=O)CSc2ccccn2)ccc1O,-1,0,1,44*,.
CCC(=NCCc1ccc(OC)c(OC)c1)C1=C(O)CC(C)(C)CC1=O,-3,-4,1,-2,.
SMILES,CAL PDZ FP-1,Keap1 Nrf2 FP,LANA DNA inh,CAL PDZ FP-2,miR122 inh
CCN(CC)S(=O)(=O)c1cc(NS(=O)(=O)c2cccc(Cl)c2)ccc1C,-1,0,-1,.,254*
O=C(CSc1cc(Cl)ccc1Cl)NC1CCCc2ccccc21 (configuration not stated),-3,5,1,-6,15
Cc1ccc(NC(=O)COC(=O)CN2CCCCCC2=O)cc1C,-2,-3,-1,-5,.
CC(C)C1CC(=O)NC(SCC(=O)Nc2ccc(Br)cc2)=C1C#N (configuration not stated),0,3,1,57*,12
CN1C[C@H](O)COC[C@@H]2O[C@H](CC(=O)NC3CCCC3)CC[C@H]21,.,.,.,.,-4[16.7 µM]
COc1ccc(NS(=O)(=O)c2cc(NC(=O)COc3ccc(OC)cc3)ccc2N2CCOCC2)cc1,-1,-2,-1,.,110*
Cc1noc(C)c1S(=O)(=O)Nc1cccc2c1O[C@@H](CN(C)S(=O)(=O)c1cn(C)cn1)[C@@H](C)CN([C@@H](C)CO)C2=O,.,.,.,.,3[16.7 µM]
O=C(C[C@H]1CC[C@H]2[C@@H](COC[C@H](O)CN2Cc2ccccc2F)O1)NC1CCC1,.,.,.,.,1[16.7 µM]
CCc1noc(C)c1C(=O)N(CCOC)c1c(N)n(CC(C)C)c(=O)[nH]c1=O,0,1,1,38*,-5
O=C(CSc1ccc(-c2cccc([N+](=O)[O-])c2)nn1)N1CCCC1,.,-1,-1,65*,.
CCOc1ccc(Cl)cc1S(=O)(=O)N1CCC(C(=O)NCc2ccco2)CC1,-1,-2,-1,98*,3
CCN(CC)S(=O)(=O)c1ccc(N2CCOCC2)c(NS(=O)(=O)c2ccc(C)c(C)c2)c1,0,1,-2,89*,.
C[C@H]1CN([C@@H](C)CO)C(=O)c2cc(N(C)C)ccc2O[C@@H]1CN(C)S(=O)(=O)c1cn(C)cn1,.,.,.,.,5[16.7 µM]
CCOc1ccccc1C(=O)N1CCN(c2cccc(Cl)c2)CC1,-2,2,3,.,139*
CN1C(=O)c2cc(NC(=O)Cc3ccccc3)ccc2OC[C@@H]2O[C@@H](CC(=O)O)CC[C@@H]21,.,.,.,.,-17[16.7 µM]
O=C(Cc1csc(Nc2nc(=S)[nH]c3ccccc23)n1)N1CCN(c2cccc(Cl)c2)CC1,-1,-1,0,54*,5
CCOC(=O)c1cc(C#N)c(N2CCN(C(=O)c3cccc(C(F)(F)F)c3)CC2)nc1C(F)(F)F,-2,1,0,65*,.
CC(C)(C)NC(=O)NC(=O)CN1CCCc2ccccc21,-1,-2,16,0,0
CC(C)NC(=O)Nc1ccc2c(c1)C(=O)N([C@H](C)CO)C[C@@H](C)[C@H](CN(C)C(=O)CCC(F)(F)F)OCCCC[C@@H](C)O2,.,.,.,.,-7[16.7 µM]
C[C@H](CO)N1C[C@H](C)[C@@H](CN(C)Cc2ccc3c(c2)OCO3)Oc2ccc(NC(=O)Nc3ccc(C(F)(F)F)cc3)cc2CC1=O,.,.,.,.,-8[16.7 µM]
CO[C@H]1CN(C)C(=O)c2ccc(NC(=O)Nc3ccccc3)cc2OC[C@H](C)N(CC2CC2)C[C@H]1C,.,.,.,.,2[16.7 µM]
O=S(=O)(c1ccccc1)n1ccc2ccccc21,1,-3,-2,47*,4
CC1C=Cc2ccccc2N1C(=O)c1ccccc1 (configuration not stated),-1,-2,-11,-1,0
Cc1c(NS(=O)(=O)c2ccc(Br)s2)c(=O)n(-c2ccccc2)n1C,0,-2,-1,-5,-3
C[C@@H]1CN([C@@H](C)CO)C(=O)c2cc(NC(=O)Nc3ccc(F)cc3)ccc2O[C@H]1CN(C)Cc1ccc(-c2ccccc2)cc1,.,.,.,.,-8[16.7 µM]
